Laboratory results taken from ChEMBL document CHEMBL1146335, “Synthesis and biological activation of an ethylene glycol-linked amino acid conjugate of cyclic cidofovir” (Bioorg Med Chem Lett, 2007).
Values belong to the compound of their own block, whether it stands above or below them.

Key:
[1] = Stability in phosphate buffer in pH 3 at 37 degC at 500 uM; assay type: physicochemical; conditions: pH 3, 500 µM
Method in brief: (§1)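 Compound (500 μM) incubated at 37°C in 50 mM phosphate buffer brought to the stated pH with HCl. Monitored over 3 hours; half-life in hours.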

Liver = test: (§2) Half life in rat liver in 37degC at 500 uM; assay type: ADME, tissue-based; conditions: 500 µM
Method in brief: (§3)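 Compound exposed at 37°C to homogenates of Caco-2 or HFF cells, or of rat liver or intestine. Samples taken at intervals from 0 to 3 h and analysed by HPLC. Half-life estimated as for the buffer stability study.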

[2] = Stability in phosphate buffer in pH 5 at 37 degC at 500 uM; assay type: physicochemical; conditions: pH 5, 500 µM; method in brief: as §1
[3] = Stability in phosphate buffer in pH 4 at 37 degC at 500 uM; assay type: physicochemical; conditions: pH 4, 500 µM; method in brief: as §1
Intestine = test: (§4) Half life in rat intestine in 37degC at 500 uM; assay type: ADME, tissue-based; conditions: 500 µM; method in brief: as §3
[4] = AUC (0 to infinity) in rat at 0.1 mg, iv; assay type: ADME, organism-based; set-up: dose 0.1 mg, route intravenous, time infinity; conditions: plasma
Method in brief: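 Rat; reference compound dosed intravenously at 0.1 mg. Plasma AUC from zero to infinity, dose normalized.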

Rattus norvegicus = test: Bioavailability in rat at 3 mg, iv; assay type: ADME, organism-based; conditions: in vivo, in the assay text read “0.1 mg” for “3 mg”
Method in brief: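 Rat; drug injected directly into the gastrointestinal tract at 3 mg, with a 0.1 mg intravenous reference. Prodrug AUC summed the released cyclic parent and the intact prodrug. Bioavailability = dose-normalized GI AUC ÷ IV AUC, corrected for the IV vs oral dose difference.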

HFF = test: (§5) Half life in HFF cells in 37degC at 500 uM; assay type: ADME, cell-based; conditions: human, hff, 500 µM; method in brief: as §3
[5] = Stability in phosphate buffer in pH 6 at 37 degC at 500 uM; assay type: physicochemical; method in brief: as §1
Caco-2 = test: (§6) Half life in Caco-2 cells in 37degC at 500 uM; assay type: ADME, cell-based, Colon; conditions: human, caco-2, 500 µM; method in brief: as §3
[6] = Half life in Sprague-Dawley rat intestinal lumen in 37degC at 500 uM; assay type: ADME
Method in brief: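 Compound incubated at 37°C in intestinal perfusate from Sprague Dawley rats. Perfusate made by passing buffered solution (pH 6.5) through an isolated intestinal segment. Sampled between 0 and 3 h, analysed by HPLC, half-life estimated.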

[7] = Stability in phosphate buffer in pH 7 at 37 degC at 500 uM; assay type: physicochemical; method in brief: as §1
Human betaherpesvirus 5 = test: Antiviral activity against HCMV Towne in HFF cells by plaque reduction assay; assay type: functional, organism-based; conditions: Human betaherpesvirus 5, Towne
Method in brief: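 HFF cells in 24-well dishes infected with ~100 p.f.u./cm2 HCMV Towne (plaque-purified isolate Po). After adsorption, compounds (DMSO stocks diluted in growth medium) added at 4–8 concentrations in duplicate.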

[8] = Stability in phosphate buffer in pH 6.5 at 37 degC at 500 uM; assay type: physicochemical; method in brief: as §1
[9] = as §2; assay type: ADME, tissue-based; conditions: rat liver; method in brief: as §3
[10] = as §4; assay type: ADME, tissue-based; conditions: rat intestine; method in brief: as §3
KB = test: Cytotoxicity against human KB cells at 100 uM; assay type: functional, cell-based
Method in brief: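 KB cells grown logarithmically for two days with compound, in triplicate. Growth read by spectrophotometric quantitation of crystal violet eluted from stained cells.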

[11] = as §5; assay type: ADME, cell-based; conditions: human, HFF cells; method in brief: as §3
[12] = as §6; assay type: ADME, cell-based, Colon; conditions: human, Caco-2 cells; method in brief: as §3

Stability [1]: Stable
Stability (Liver): Stable
Stability [2]: Stable
Stability [3]: Stable
Stability (Intestine): Stable
AUC(0-inf) [4]: 472 ng·h/mL
F (Rattus norvegicus): 100%
Stability (HFF): Stable
Stability ([5]; buffer, pH 6, 500 µM): Stable
Stability (Caco-2): Stable
Stability ([6]; in vivo, 500 µM): Stable
Stability ([7]; buffer, pH 7, 500 µM): Stable
SMILES: Nc1ccn(C[C@H]2COP(=O)(O)CO2)c(=O)n1 [CYCLIC CIDOFOVIR]

IC50 (Human betaherpesvirus 5): 3000 nM
SMILES: Nc1nc2c(ncn2COC(CO)CO)c(=O)[nH]1 [GANCICLOVIR]

Stability [1]: Stable
Stability [2]: Stable
Stability [3]: Stable
half-life at 500 µM [8]: 3.7 h
SMILES: Nc1ccn(C[C@H]2COP(=O)(OCCOC(=O)C(N)Cc3ccccc3)CO2)c(=O)n1 (some centres undefined)

Stability [1]: Stable
half-life at 500 µM [9]: 3.7 min
Stability [2]: Stable
Stability [3]: Stable
half-life at 500 µM [10]: 0.208 h
IC50 (Human betaherpesvirus 5): 680 nM
half-life at 500 µM [11]: 1.17 h
half-life at 500 µM ([5]; phosphate buffer, pH 6): 16 h
half-life at 500 µM [12]: 0.337 h
half-life at 500 µM ([6]; Sprague-Dawley, rat intestinal lumen): 2.36 h
half-life at 500 µM ([7]; phosphate buffer, pH 7): 3.5 h
SMILES: CC(C)C(N)C(=O)OCCOP1(=O)CO[C@@H](Cn2ccc(N)nc2=O)CO1 (some centres undefined)
Activity (KB): Not toxic
